Broadly, the MIC is the least concentration at which growth counts as inhibited. The low end stands for inhibition by little substance, the high end for a need for much substance.

The record followed here is ChEMBL document CHEMBL1806357, “A regioselective synthesis of some new pyrazol-1'-ylpyrazolo[1,5-a]pyrimidines in aqueous medium and their evaluation as antimicrobial agents” (2011).

Common to all, as to type: functional
Test [1] concerns Pseudomonas aeruginosa. The test can be described thus: Antibacterial activity against Pseudomonas aeruginosa ATCC 25668 at 2 mg/ml after 24 hrs by agar-well diffusion technique. Particulars: ATCC 25668, 24 h, read-out: DIZ. An outline of the steps:
(§1)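 Agar-well diffusion used MHA seeded with 24 h cultures at 0.5 McFarland (1 × 10^6 CFU/ml). 100 µl of compound (2 mg/ml in DMSO, filter-sterilized) went into each 6 mm well. Plates were incubated upright at 37 ± 1 °C for 24 h, and the inhibition zone diameter was measured in mm. DMSO was the negative control. Values are the mean of three replicates.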
In general terms: Agar diffusion results depend on both activity and mobility in agar.

Test [2] concerns Pseudomonas aeruginosa. The test can be described thus: Antibacterial activity against Pseudomonas aeruginosa ATCC 25668 after 24 hrs by broth microdilution method. Particulars: ATCC 25668, 24 h.
The test system of test [3] is Staphylococcus aureus. The test can be described thus: Antibacterial activity against Staphylococcus aureus ATCC 9144 at 2 mg/ml after 24 hrs by agar-well diffusion technique. The conditions noted are these: ATCC 9144, 24 h, read-out: DIZ. The method in brief:
as §1

In test [4] the test system is Staphylococcus aureus. Briefly: Antibacterial activity against Staphylococcus aureus ATCC 9144 after 24 hrs by broth microdilution method. The conditions noted are these: ATCC 9144, 24 h. On the technique in general: In broth dilution the organism is exposed to a series of concentrations in liquid medium.
For test [5], the system named is Bacillus cereus. The test can be described thus: Antibacterial activity against Bacillus cereus ATCC 11778 after 24 hrs by broth microdilution method. Particulars: ATCC 11778, 24 h.
Test [6] deals with Escherichia coli. The test can be described thus: Antibacterial activity against Escherichia coli ATCC 8739 at 2 mg/ml after 24 hrs by agar-well diffusion technique. Particulars: ATCC 8739, 24 h, read-out: DIZ. The method in brief: as §1
In test [7] the test system is Bacillus cereus. Briefly: Antibacterial activity against Bacillus cereus ATCC 11778 at 2 mg/ml after 24 hrs by agar-well diffusion technique. The conditions noted are these: ATCC 11778, 24 h, read-out: DIZ. An outline of the steps:
as §1

For test [8], the system named is Escherichia coli. Briefly: Antibacterial activity against Escherichia coli ATCC 8739 after 24 hrs by broth microdilution method. The conditions noted are these: ATCC 8739, 24 h.
Test [9] deals with Alternaria alternata. Briefly: Antifungal activity against Alternaria alternata at 10 ug/ml after 7 days by poisoned food technique relative to control. An outline of the steps:
(§2)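 Poisoned food technique with soil-isolated fungi on PDA. Compound from a 1 mg/ml DMSO stock was added to molten agar at 40 ± 2 °C to give 10, 50, 100 or 200 µg/ml. A 6 mm mycelial disc from a 6-day culture was placed centrally, and plates were held at 28 ± 1 °C. Radial growth was measured after 7 days, and % inhibition was calculated against PDA/DMSO control, in triplicate.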

In test [10] the test system is Aspergillus terreus. Briefly: Antifungal activity against Aspergillus terreus at 10 ug/ml after 7 days by poisoned food technique relative to control. An outline of the steps:
as §2

The test system of test [11] is Helminthosporium. The test can be described thus: Antifungal activity against Helminthosporium sp. at 200 ug/ml after 7 days by poisoned food technique relative to control. An outline of the steps: as §2
Test [12] has as its system Aspergillus terreus. The test can be described thus: Antifungal activity against Aspergillus terreus at 50 ug/ml after 7 days by poisoned food technique relative to control. An outline of the steps: as §2
Test [13] relates to Aspergillus terreus. Briefly: Antifungal activity against Aspergillus terreus at 200 ug/ml after 7 days by poisoned food technique relative to control. The method in brief:
as §2

The test system of test [14] is Fusarium oxysporum. Briefly: Antifungal activity against Fusarium oxysporum at 200 ug/ml after 7 days by poisoned food technique relative to control. An outline of the steps:
as §2

In test [15] the test system is Helminthosporium. Briefly: Antifungal activity against Helminthosporium sp. at 50 ug/ml after 7 days by poisoned food technique relative to control. The method in brief:
as §2

Test [16] relates to Alternaria alternata. The test can be described thus: Antifungal activity against Alternaria alternata at 50 ug/ml after 7 days by poisoned food technique relative to control. The method in brief:
as §2

Test [17] deals with Alternaria alternata. Briefly: Antifungal activity against Alternaria alternata at 100 ug/ml after 7 days by poisoned food technique relative to control. An outline of the steps: as §2
The subject of test [18] is Fusarium oxysporum. The test can be described thus: Antifungal activity against Fusarium oxysporum at 100 ug/ml after 7 days by poisoned food technique relative to control. An outline of the steps: as §2
Test [19] has as its system Helminthosporium. The test can be described thus: Antifungal activity against Helminthosporium sp. at 10 ug/ml after 7 days by poisoned food technique relative to control. The method in brief:
as §2

Test [20] deals with Fusarium oxysporum. Briefly: Antifungal activity against Fusarium oxysporum at 10 ug/ml after 7 days by poisoned food technique relative to control. An outline of the steps: as §2
In test [21] the test system is Fusarium oxysporum. The test can be described thus: Antifungal activity against Fusarium oxysporum at 50 ug/ml after 7 days by poisoned food technique relative to control. An outline of the steps: as §2
Test [22] relates to Helminthosporium. Briefly: Antifungal activity against Helminthosporium sp. at 100 ug/ml after 7 days by poisoned food technique relative to control. The method in brief: as §2
The test system of test [23] is Alternaria alternata. The test can be described thus: Antifungal activity against Alternaria alternata at 200 ug/ml after 7 days by poisoned food technique relative to control. An outline of the steps:
as §2

The subject of test [24] is Aspergillus terreus. The test can be described thus: Antifungal activity against Aspergillus terreus at 100 ug/ml after 7 days by poisoned food technique relative to control. An outline of the steps:
as §2

Structures are written as SMILES. Converted amounts (≈) assume the structure as drawn.

With `Cc1ccc(-c2cc(C)nn2-c2cc3nc(C)cc(-c4ccc(C)cc4)n3n2)cc1`, the zone of inhibition at 2000 µg/mL was 8 mm in the test on Pseudomonas aeruginosa [1], 8 mm in the test on Staphylococcus aureus [3], 10.5 mm with Escherichia coli [6] and 8.5 mm with Bacillus cereus [7]. In addition, the MIC in the test with Pseudomonas aeruginosa [2] was 100 µg/mL (≈ 254 µM); against Staphylococcus aureus [4], 100 µg/mL (≈ 254 µM); with Bacillus cereus [5], 100 µg/mL (≈ 254 µM); against Escherichia coli [8], 50 µg/mL (≈ 127 µM).

On to `Cc1cc(-c2ccccc2)n2nc(-n3nc(C)cc3-c3ccccc3)cc2n1`, for which the zone of inhibition at 2000 µg/mL was 7.5 mm in the test with Pseudomonas aeruginosa [1], 8 mm with Staphylococcus aureus [3], 8 mm in the test with Escherichia coli [6] and 8 mm in the test on Bacillus cereus [7]. In addition, the MIC is over 200 µg/mL against Pseudomonas aeruginosa [2], 200 µg/mL (≈ 547 µM) against Staphylococcus aureus [4], 200 µg/mL (≈ 547 µM) against Bacillus cereus [5] and 200 µg/mL (≈ 547 µM) in the test with Escherichia coli [8]. Further, the Activity in the test with Alternaria alternata [9] came out at 18.2%; in the test with Aspergillus terreus [10], 7.4%; in the test on Helminthosporium [11], 0%; in the test with Aspergillus terreus [12], 13.5%; in the test with Aspergillus terreus [13], 19.7%; with Fusarium oxysporum [14] it was 2.4%. In addition, the Activity is 0% with Helminthosporium [15]; 20.7% in the test on Alternaria alternata [16]; 19.5% in the test with Alternaria alternata [17]; 3.65% in the test with Fusarium oxysporum [18]; 0% in the test with Helminthosporium [19]; 8.53% with Fusarium oxysporum [20]. The Activity in the test on Fusarium oxysporum [21] was determined as 6.09%; in the test on Helminthosporium [22] it was 0%; in the test with Alternaria alternata [23], 20.7%; with Aspergillus terreus [24] it was 19.2%.

In the case of `Cc1cc(-c2ccc(Br)cc2)n2nc(-n3nc(C)cc3-c3ccc(Br)cc3)cc2n1`, the zone of inhibition at 2000 µg/mL in the test on Pseudomonas aeruginosa [1], with Staphylococcus aureus [3], in the test with Escherichia coli [6] and with Bacillus cereus [7] was 8 mm throughout. Further, the MIC in the test with Pseudomonas aeruginosa [2], against Staphylococcus aureus [4], in the test on Bacillus cereus [5] and against Escherichia coli [8] was over 100 µg/mL each time.

Take `COc1ccc(-c2cc(C)nn2-c2cc3nc(C)cc(-c4ccc(OC)cc4)n3n2)cc1`: the zone of inhibition at 2000 µg/mL in the test on Pseudomonas aeruginosa [1], in the test on Staphylococcus aureus [3], with Escherichia coli [6] and in the test on Bacillus cereus [7] was 8 mm throughout. Further, the MIC in the test on Pseudomonas aeruginosa [2], against Staphylococcus aureus [4], in the test with Bacillus cereus [5] and with Escherichia coli [8] was over 100 µg/mL each time. Further, the Activity in the test with Alternaria alternata [9] amounted to 0%; with Aspergillus terreus [10], 2.5%; in the test on Helminthosporium [11] it was 62.2%; in the test with Aspergillus terreus [12], 6.25%; with Aspergillus terreus [13], 11.3%; with Fusarium oxysporum [14], 20%. For the same compound, the Activity in the test with Helminthosporium [15] was found to be 0%; in the test with Alternaria alternata [16], 0%; in the test on Alternaria alternata [17], 11.1%; with Fusarium oxysporum [18], 26.2%; with Helminthosporium [19] it was 0%; in the test with Fusarium oxysporum [20], 6.55%. For the same compound, the Activity amounted to 3.27% in the test with Fusarium oxysporum [21], 27.7% in the test with Helminthosporium [22], 11.1% with Alternaria alternata [23] and 7.5% with Aspergillus terreus [24].
